# Reference: the RNAGym collection of RNA variant scans (doi:10.1002/anie.201605470)
# B1: Osa-1-4 twister ribozyme (parent)
# chain: CCGCCUAACACUGCCAAUGCCGGUCCCAAGCCCGGAUAAAAGUGGAGGGGGCGG
# Variants of: B1
# Experiment: self-cleavage, relative activity (ratio to wild type); higher = more cleavage; co-transcriptional
# Outline: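 The 48 positions downstream of the cleavage site in a DNA template for a 54-nucleotide Oryza sativa twister ribozyme carried 97 % wild-type base and 1 % of each other base. After in vitro transcription (2 h, 37 °C) with co-transcriptional self-cleavage, the RNA was reverse-transcribed with a template-switching oligonucleotide, PCR-amplified and deep-sequenced. Relative activity is the fraction cleaved, judged by reads with or without upstream sequence and normalised to wild type.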
row,Variant,self-cleavage
1,A29G G47A,0.05
2,A29G G47U,0.03
3,A29G G47C,0.03
4,A29U C14U,0.05
5,A29U C14A,0.03
6,A29U C14G,0.04
7,A29U C25U,0.1
8,A29U C25A,0.03
9,A29U C25G,0.05
10,G30C G53U,0.04
11,G30C G53C,0.02
12,G30C G53A,0.04
13,A29U U18A,0.12
14,A29U U18C,0.13
15,A29U U18G,0.25
16,A29U G34A,0.07
17,A29U G34C,0.05
18,A29U G34U,0.05
19,A29G G34C,0.06
20,A29G G34A,0.13
21,A29G G34U,0.05
22,G30A G54U,0.06
23,G30A G54A,0.05
24,G30A G54C,0.04

row,Variant,self-cleavage
1,G30A G35A,0.05
2,G30A G35U,0.04
3,G30A G35C,0.03
4,G30U G50A,0.03
5,G30U G50C,0.05
6,G30U G50U,0.05
7,A29U C9G,0.07
8,A29U C9A,0.03
9,A29U C9U,0.05
10,G30U G49C,0.02
11,G30U G49U,0.03
12,G30U G49A,0.02
13,A29G G23A,0.07
14,A29G G23C,0.04
15,A29G G23U,0.05
16,G30A U12A,0.03
17,G30A U12G,0.02
18,G30A U12C,0.03
19,A29G G51U,0.06
20,A29G G51A,0.1
21,A29G G51C,0.05
22,A29U G19A,0.05
23,A29U G19C,0.03
24,A29U G19U,0.05

row,Variant,self-cleavage
1,A29U G44A,0.06
2,A29U G44U,0.07
3,A29U G44C,0.12
4,A29U G42A,0.06
5,A29U G42U,0.03
6,A29U G42C,0.04
7,G30U G42C,0.03
8,G30U G42U,0.02
9,G30U G42A,0.04
10,A29U G22U,0.08
11,A29U G22A,0.12
12,A29U G22C,0.04
13,A29U G23A,0.08
14,A29U G23U,0.03
15,A29U G23C,0.03
16,A29G U18G,0.34
17,A29G U18C,0.23
18,A29G U18A,0.23
19,A29G C52A,0.16
20,A29G C52G,0.22
21,A29G C52U,0.34
22,G30A G51A,0.04
23,G30A G51C,0.02
24,G30A G51U,0.04

row,Variant,self-cleavage
1,G30U G44A,0.04
2,G30U G44U,0.05
3,G30U G44C,0.04
4,G30C G54A,0.05
5,G30C G54U,0.05
6,G30C G54C,0.04
7,A29G G50U,0.17
8,A29G G50C,0.08
9,A29G G50A,0.27
10,G30C U43G,0.05
11,G30C U43A,0.05
12,G30C U43C,0.04
13,G30C G45A,0.03
14,G30C G45C,0.02
15,G30C G45U,0.02
16,A29G G13C,0.01
17,A29G G13U,0.03
18,A29G G13A,0.04
19,A29U A7C,0.02
20,A29U A7G,0.06
21,A29U A7U,0.05
22,G30U G45U,0.02
23,G30U G45A,0.03
24,G30U G45C,0.02

row,Variant,self-cleavage
1,A29U C27U,0.08
2,A29U C27G,0.05
3,A29U C27A,0.03
4,A29U C21G,0.04
5,A29U C21A,0.05
6,A29U C21U,0.15
7,A29U G48U,0.03
8,A29U G48A,0.03
9,A29U G48C,0.03
10,A29U A41C,0.13
11,A29U A41U,0.2
12,A29U A41G,0.06
13,A29G G30C,0.03
14,A29G G30U,0.04
15,A29G G30A,0.05
16,A29U G13C,0.01
17,A29U G13A,0.04
18,A29U G13U,0.02
19,A29U C32A,0.04
20,A29U C32U,0.03
21,A29U C32G,0.03
22,G30C U37C,0.04
23,G30C U37A,0.03
24,G30C U37G,0.05

row,Variant,self-cleavage
1,A29U G45C,0.03
2,A29U G45U,0.03
3,A29U G45A,0.03
4,A29G G22C,0.12
5,A29G G22A,0.11
6,A29G G22U,0.06
7,G30A U37A,0.03
8,G30A U37G,0.05
9,G30A U37C,0.03
10,G30C G50A,0.04
11,G30C G50C,0.05
12,G30C G50U,0.05
13,A29U A39G,0.07
14,A29U A39U,0.07
15,A29U A39C,0.05
16,A29U G54C,0.06
17,A29U G54U,0.27
18,A29U G54A,0.09
19,G30U G34U,0.04
20,G30U G34A,0.04
21,G30U G34C,0.05
22,G30A G45A,0.03
23,G30A G45U,0.02
24,G30A G45C,0.02

row,Variant,self-cleavage
1,A29U U24G,0.01
2,A29U U24C,0.06
3,A29U U24A,0.32
4,A29U C52U,0.19
5,A29U C52G,0.12
6,A29U C52A,0.08
7,A29G U12C,0.08
8,A29G U12G,0.04
9,A29G U12A,0.1
10,G30C G44A,0.03
11,G30C G44C,0.04
12,G30C G44U,0.04
13,G30C,0.04
14,G30U,0.04
15,G30A,0.04
16,A29G C33U,0.07
17,A29G C33G,0.15
18,A29G C33A,0.05
19,A29U C11A,0.05
20,A29U C11G,0.04
21,A29U C11U,0.08
22,A29U U37G,0.23
23,A29U U37A,0.16
